Consider 31 molecules from ChEMBL document CHEMBL1155066, “Discovery of selective and nonpeptidic cathepsin S inhibitors” (Bioorg Med Chem Lett, 2008).

As usually defined, the IC50 is the concentration needed to halve the response being measured. Usually half-life stands for how long it takes for the measured level to halve. Read a low half-life as rapid decline. By Cmax is commonly meant the peak of the concentration-time curve. For orientation: bioavailability means dose-corrected exposure relative to a reference, in per cent. A low value points to little systemic uptake. Usually AUC stands for the area under the concentration-time curve, a measure of exposure.

Activity calls are given as the source filed them. The rule behind the calls is not given here.

One data set deals with T1, Cathepsin K (Homo sapiens, UniProt P43235).
T1 sequence (P43235 whole entry): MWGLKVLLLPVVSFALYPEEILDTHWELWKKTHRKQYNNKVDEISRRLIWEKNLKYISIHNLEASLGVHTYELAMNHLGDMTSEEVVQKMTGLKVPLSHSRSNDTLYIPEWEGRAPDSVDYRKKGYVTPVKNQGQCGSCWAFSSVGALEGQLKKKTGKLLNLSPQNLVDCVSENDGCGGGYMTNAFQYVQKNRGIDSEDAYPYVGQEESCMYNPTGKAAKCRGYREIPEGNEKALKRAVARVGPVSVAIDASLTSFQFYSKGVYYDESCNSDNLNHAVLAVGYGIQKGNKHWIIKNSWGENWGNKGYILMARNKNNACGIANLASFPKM
The experiment in a line: Inhibition of human recombinant cathepsin K by fluorescence assay. In short, it runs like this: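 Fluorometric assay with recombinant human Cat K; Z-Phe-Arg-AMC substrate; IC50 determined.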

In the next data set the target is Cathepsin S (Homo sapiens, UniProt P25774). The experiment in a line: Inhibition of human recombinant cathepsin S by fluorescence assay. In short, it runs like this: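 Recombinant human Cat S, fluorometric readout using Z-Leu-Leu-Arg-AMC substrate; IC50 reported.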
In the next data set the target is Procathepsin L (Homo sapiens, UniProt P07711). Briefly: Inhibition of human recombinant cathepsin L by fluorescence assay. In short, it runs like this: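 Recombinant human Cat L measured fluorometrically with Z-Phe-Arg-AMC as substrate; IC50 reported.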
Data set [1] in a line: Half life in Sprague-Dawley rat at 1.6 mg/kg, iv. The data set is classed as ADME, organism-based. Set-up: dose 1.6 mg/kg, route intravenous. To be noted: in vivo.
Data set [2] is described as follows: Cmax in Sprague-Dawley rat at 1.0 mg/kg, po. The data set is classed as ADME, organism-based. Also noted: dose 1 mg/kg, route oral. To be noted: in vivo.
The nature of data set [3]: Oral bioavailability in Sprague-Dawley rat at 4.0 mg/kg, po. Particulars: in vivo. The format is ADME, organism-based.
Data set [4] is described as follows: Plasma clearance in Sprague-Dawley rat at 1.6 mg/kg, iv or 4.0 mg/kg, po. The data set is classed as ADME, organism-based.
Data set [5] in a line: AUC in Sprague-Dawley rat at 1.0 mg/kg, po. The format is ADME, organism-based. Set-up: dose 1 mg/kg, route oral. Particulars: plasma.
For data set [6], the target named is Cathepsin S (Mus musculus) (UniProt O70370). Briefly: Inhibition of cathepsin S in mouse splenocytes assessed as MHC2 associated invariant chain degradation at 1 uM. The data set is classed as cell-based. The essentials:
(§1)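 Cellular secondary assay in mouse splenocytes; degradation of MHC class II associated invariant chain monitored after compound exposure at a single concentration.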

Data set [7] can be described thus: Plasma clearance in Sprague-Dawley rat at 1.0 mg/kg, iv or 3.0 mg/kg, po. The data set is classed as ADME, organism-based.
The nature of data set [8]: Oral bioavailability in Sprague-Dawley rat at 3.0mg/kg, po. The data set is classed as ADME, organism-based. To be noted: in vivo, 3 mg/kg.
Data set [9] in a line: Half life in Sprague-Dawley rat at 1.0 mg/kg, iv. The format is ADME, organism-based. Particulars: in vivo. Set-up: dose 1 mg/kg, route intravenous.
In data set [10] the target is Cathepsin S (Mus musculus) (UniProt O70370). The experiment in a line: Inhibition of cathepsin S in mouse splenocytes assessed as MHC2 associated invariant chain degradation at 10 uM. The data set is classed as cell-based. The essentials:
as §1

Sequence of Procathepsin L (P07711 whole entry): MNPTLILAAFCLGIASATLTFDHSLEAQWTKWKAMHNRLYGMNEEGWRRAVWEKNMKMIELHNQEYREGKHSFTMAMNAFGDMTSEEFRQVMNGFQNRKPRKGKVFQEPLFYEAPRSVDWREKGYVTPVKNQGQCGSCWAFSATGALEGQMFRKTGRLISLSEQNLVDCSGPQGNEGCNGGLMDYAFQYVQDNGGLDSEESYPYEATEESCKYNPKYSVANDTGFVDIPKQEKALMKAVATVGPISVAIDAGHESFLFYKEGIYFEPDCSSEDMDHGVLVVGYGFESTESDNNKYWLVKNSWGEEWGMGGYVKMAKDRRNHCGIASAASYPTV
Sequence of Cathepsin S (P25774 whole entry): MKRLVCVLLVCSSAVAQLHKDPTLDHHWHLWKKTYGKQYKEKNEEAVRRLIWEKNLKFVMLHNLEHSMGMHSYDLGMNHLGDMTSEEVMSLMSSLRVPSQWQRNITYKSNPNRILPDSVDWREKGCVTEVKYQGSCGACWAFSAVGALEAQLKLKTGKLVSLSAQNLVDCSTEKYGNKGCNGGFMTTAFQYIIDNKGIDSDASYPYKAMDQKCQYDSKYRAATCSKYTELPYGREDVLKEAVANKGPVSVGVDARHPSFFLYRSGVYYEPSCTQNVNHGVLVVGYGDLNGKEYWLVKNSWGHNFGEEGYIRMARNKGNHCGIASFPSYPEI

As for `N#Cc1ncc2cc(COc3cccc(C(N)=O)c3)n(CCC3CCCCC3)c2n1`, the values for the IC50 on Cathepsin K, at Cathepsin S and on Procathepsin L were 0.39 µM, 0.007 µM and greater than 1 µM, respectively.
`N#Cc1ncc2cc(COc3ccc(C(N)=O)cc3)n(CCC3CCCCC3)c2n1`: the values for the IC50 on Cathepsin K, on Cathepsin S and on Procathepsin L were 0.28 µM, 0.002 µM and greater than 1 µM, respectively. For the same molecule, the half-life in [1] is 0.7 h. Also, in data set [2], the Cmax turned out to be 25 nM. The bioavailability in [3] worked out at 21%. This molecule also gave a clearance in data set [4] of 83.3 mL/min/kg. For the same molecule, the AUC in data set [5] worked out at 0.108 µM·h.
Turning to `CC(C)(C)CCCn1c(Cc2ccc(Cl)cc2)cc2cnc(C#N)nc21`, the concentration for half-maximal inhibition (IC50) at Cathepsin K was 0.1 µM; at Cathepsin S, 0.32 µM; at Procathepsin L, greater than 1 µM.
Regarding `N#Cc1ncc2cc(CNc3ccccc3)n(CCC3CCCCC3)c2n1`, the values for the IC50 on Cathepsin K, on Cathepsin S and at Procathepsin L were greater than 1 µM, 0.024 µM and greater than 1 µM, respectively.
For the molecule `CC(C)(C)CCn1c(Cc2ccc(Cl)cc2)cc2cnc(C#N)nc21`, in data set [6], the result was Active. Also, the IC50 on Cathepsin K was less than 0.001 µM; on Cathepsin S it was 0.002 µM; at Procathepsin L it was 0.018 µM.
On to `N#Cc1ncc2cc(Cc3ccc(Cl)cc3)n(CCC3CCCC3)c2n1`, for which the IC50 is 0.017 µM on Cathepsin K, 0.007 µM at Cathepsin S and 0.26 µM on Procathepsin L.
In the case of `N#Cc1ncc2cc(COc3ccccc3)n(CCC3CCCCC3)c2n1`, the results for the IC50 on Cathepsin K, at Cathepsin S and on Procathepsin L were greater than 1 µM, 0.01 µM and greater than 1 µM, respectively.
As for `N#Cc1ncc2cc(Cc3ccc(Cl)cc3)n(CCc3ccccc3)c2n1`, the half-inhibitory concentration (IC50) came to 0.1 µM on Cathepsin K, 0.064 µM on Cathepsin S and 0.023 µM on Procathepsin L.
For `CC(=O)Nc1ccc(OCc2cc3cnc(C#N)nc3n2CCC2CCCCC2)cc1`, the figures for the IC50 at Cathepsin K, on Cathepsin S and at Procathepsin L were greater than 1 µM, 0.008 µM and greater than 1 µM, respectively.
On to `CC(=O)N1CC=C(c2ccc(OCc3cc4cnc(C#N)nc4n3CCC3CCCCC3)cc2)CC1`, for which the half-maximal inhibitory concentration (IC50) at Cathepsin K was greater than 1 µM; on Cathepsin S, 0.013 µM; on Procathepsin L, greater than 1 µM. For the same molecule, the clearance in [7] was 41.7 mL/min/kg. The molecule also had a bioavailability in [8] of 38%. Moreover, the Cmax in data set [2] turned out to be 43 nM. Also, the AUC in data set [5] was determined as 0.346 µM·h. In data set [9], the half-life was 1.4 h.
With `N#Cc1ncc2cc(COc3ccc(C(=O)O)cc3)n(CCC3CCCCC3)c2n1`, the IC50 on Cathepsin K is greater than 2 µM; at Cathepsin S it was 0.016 µM; at Procathepsin L, greater than 2 µM. For the same molecule, in data set [10], the result was inactive.
For `CCC(=O)Nc1ccc(OCc2cc3cnc(C#N)nc3n2CCC2CCCCC2)cc1`, the IC50 on Cathepsin K was greater than 1.5 µM; on Cathepsin S, 0.012 µM; on Procathepsin L, greater than 4 µM.
For `N#Cc1ncc2cc(Cc3ccc(Cl)cc3)n(CCC3CCCCCCC3)c2n1` the same measures were greater than 1 µM, 0.099 µM and greater than 1 µM.
Turning to `N#Cc1ncc2cc(Cc3cccc4ccccc34)n(CCC3CCCCC3)c2n1`, the IC50 at Cathepsin S was found to be 0.44 µM.
`N#Cc1ncc2cc(Cc3ccc(Cl)cc3)n(CCc3cccc(Cl)c3)c2n1`: the IC50 was greater than 1 µM on Cathepsin K, 0.19 µM at Cathepsin S and 0.04 µM on Procathepsin L.
As to `CC(C)C[C@@H](NC(=O)N1CCOCC1)C(=O)N[C@@H](/C=C/S(=O)(=O)c1ccccc1)CCc1ccccc1`, the outcome in data set [6] was Active.
Turning to `N#Cc1ncc2cc(Cc3ccc(Cl)cc3)n(CCc3ccc(Cl)cc3)c2n1`, the IC50 on Cathepsin K is greater than 1 µM; on Cathepsin S, 0.019 µM; on Procathepsin L, 0.086 µM.
Turning to `N#Cc1ncc2cc(COc3ccccn3)n(CCC3CCCCC3)c2n1`, the IC50 was 0.25 µM at Cathepsin K, 0.011 µM at Cathepsin S and 0.79 µM at Procathepsin L.
On to `CN(Cc1cc2cnc(C#N)nc2n1CCC1CCCCC1)c1ccccc1`, for which the IC50 is greater than 1 µM at Cathepsin K, 0.052 µM at Cathepsin S and greater than 1 µM on Procathepsin L.
As for `CC(C)(C)Cn1c(Cc2ccc(Cl)cc2)cc2cnc(C#N)nc21`, the IC50 on Cathepsin K is less than 0.001 µM; on Procathepsin L it was 0.096 µM.
As to `N#Cc1ncc2cc(CSc3ccncc3)n(CCC3CCCCC3)c2n1`, the IC50 on Cathepsin K was 0.48 µM; at Cathepsin S, 0.006 µM; at Procathepsin L it was greater than 1 µM.
For the molecule `N#Cc1ncc2cc(Cc3ccc(Cl)cc3)n(CCC3CCCCCC3)c2n1`, the IC50 at Cathepsin K was greater than 1 µM; at Cathepsin S, 0.033 µM; at Procathepsin L, 0.84 µM.
Regarding `N#Cc1ncc2cc(Cc3ccc(Cl)cc3)n(CC3CCCCC3)c2n1`, the IC50 at Cathepsin K was found to be 0.006 µM; at Cathepsin S, 0.11 µM; on Procathepsin L, 0.37 µM.
`CC(=O)N1CCC(c2ccc(OCc3cc4cnc(C#N)nc4n3CCC3CCCCC3)cc2)CC1`: the IC50 at Cathepsin K is greater than 1 µM; on Cathepsin S, 0.015 µM; at Procathepsin L it was greater than 1 µM. In data set [7], the clearance was 88.3 mL/min/kg. Also, the bioavailability in data set [8] is 25%. Further, the Cmax in [2] turned out to be 17 nM. Also, the AUC in data set [5] was found to be 0.103 µM·h. The molecule also showed a half-life in data set [9] of 1.3 h.
Take `N#Cc1ncc2cc(Cc3ccc(Cl)cc3)n(CCC3CCCCC3)c2n1`: the IC50 is 0.22 µM on Cathepsin K, 0.021 µM on Cathepsin S and 0.32 µM at Procathepsin L.
Regarding `N#Cc1ncc2cc(COc3cccc(CCC(=O)O)c3)n(CCC3CCCCC3)c2n1`, the half-inhibitory concentration (IC50) was greater than 5 µM on Cathepsin K, 0.006 µM on Cathepsin S and greater than 5 µM on Procathepsin L. Besides, the result in [10] was inactive.
Regarding `N#Cc1ncc2cc(Cc3ccc(Cl)cc3)n(CCN3CCCCC3)c2n1`, the IC50 on Cathepsin K, at Cathepsin S and on Procathepsin L was greater than 1 µM throughout.
For `CC(=O)N1CCN(c2ccc(OCc3cc4cnc(C#N)nc4n3CCC3CCCCC3)cc2)CC1`, the result in [6] was Active. Moreover, the IC50 at Cathepsin K is greater than 1.5 µM; at Cathepsin S, 0.009 µM; at Procathepsin L it was greater than 4 µM. In [7], this molecule showed a clearance of 66.7 mL/min/kg. In data set [8], this molecule came in with a bioavailability of 47%. Moreover, in data set [2], the Cmax was found to be 34 nM. The molecule further gave an AUC in [5] of 0.242 µM·h. Also, the half-life in data set [9] is 1.2 h.
Regarding `N#Cc1ncc2cc(Cc3ccc(Cl)cc3)n(CCCC3CCCCC3)c2n1`, the values for the IC50 at Cathepsin K, at Cathepsin S and at Procathepsin L were greater than 1 µM, 0.15 µM and greater than 1 µM, respectively.
In the case of `N#Cc1ncc2cc(CC3CCCCC3)n(CCC3CCCCC3)c2n1`, the IC50 is 0.14 µM at Cathepsin S and greater than 1 µM at Procathepsin L.
Take `COc1ccc(Cc2cc3cnc(C#N)nc3n2CCC2CCCCC2)cc1`: the figures for the IC50 at Cathepsin K, at Cathepsin S and on Procathepsin L were 0.28 µM, 0.11 µM and greater than 1 µM, respectively.
